Where two headings read alike, the source gives them in different places.
Key:
[1] = ref previous studies; cited from earlier work
[2] = type: in vivo, healthy adult subjects (human)
Method in brief: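 Open-label, fixed-sequence, three periods, ≥10-day washouts, overnight-fasted. Single oral inhibitor FDC (50 mg/100 mg) given alone, after H2-antagonist 20 mg orally ~10 h and 2 h before, or ~2 h after PPI 40 mg on day 5 of 5 daily doses. Plasma sampled predose to 96 h; LC-MS/MS. Noncompartmental; t½ = ln2/λz; GMRs via mixed-effects model on log values.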

[3] = cited from earlier work

C24 GMR ([2]; GZR, EBR/GZR FDC + FAM / EBR/GZR FDC)	C24 GMR ([2]; GZR, EBR/GZR FDC + PAN / EBR/GZR FDC)	SMILES	apparent terminal half-life (t½) [1] [h]	time to maximum drug concentration (tmax) [1] [h]	half-life ([2]; human, plasma, po, 100 mg) [h]	tmax, median ([2]; EBR in plasma, EBR/GZR FDC + FAM 20 mg given 10 h and 2 h before) [h]	C24 GMR ([2]; EBR, EBR/GZR FDC + FAM / EBR/GZR FDC)	C24 GMR ([2]; EBR, EBR/GZR FDC + PAN / EBR/GZR FDC)	Tmax ([2]; human, plasma, po, 100 mg) [h]	solubility versus stomach pH [3]
1.12	1.17	C=C[C@@H]1C[C@]1(NC(=O)[C@@H]1C[C@@H]2CN1C(=O)[C@H](C(C)(C)C)NC(=O)O[C@@H]1C[C@H]1CCCCCc1nc3ccc(OC)cc3nc1O2)C(=O)NS(=O)(=O)C1CC1 [GZR, grazoprevir]	~20	2 to 4	33.8	–	–	–	–	–
–	–	COC(=O)N[C@H](C(=O)N1CCC[C@H]1c1nc(-c2ccc3c(c2)O[C@@H](c2ccccc2)n2c-3cc3cc(-c4c[nH]c([C@@H]5CCCN5C(=O)[C@@H](NC(=O)OC)C(C)C)n4)ccc32)c[nH]1)C(C)C [EBR, elbasvir]	~20	2 to 4	19.3	3.50	1.03	1.03	3.5	–
–	–	COC[C@H]1C[C@@H](c2ncc(-c3ccc4c(c3)COc3cc5c(ccc6nc([C@@H]7CC[C@H](C)N7C(=O)[C@@H](NC(=O)OC)C(C)C)[nH]c65)cc3-4)[nH]2)N(C(=O)[C@H](NC(=O)OC)c2ccccc2)C1 [velpatasvir]	–	–	–	–	–	–	–	decrease as stomach pH increases
–	–	COC(=O)N[C@H](C(=O)N1CC2(CC2)C[C@H]1c1ncc(-c2ccc3c(c2)C(F)(F)c2cc(-c4ccc5nc([C@@H]6[C@H]7CC[C@H](C7)N6C(=O)[C@@H](NC(=O)OC)C(C)C)[nH]c5c4)ccc2-3)[nH]1)C(C)C [ledipasvir]	–	–	–	–	–	–	–	decrease as stomach pH increases
